Bioassay records (PubChem BioAssay)
Most compounds without a hit are left out; they make up all but 1.8% or so of the library.
CSN inh: inhibitors of human CSN-mediated cullin deneddylation; Q92905; 360,000 tested, 0.38% active; Purified CSN, SCF-Nedd8-OG deneddylation, fluorescence polarization; AID 651999; inhibition, % at 12.5 µM;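 active = pattern-corrected inhibition above about 35%, with an unprinted fluorescence ratio check between 0.5 and 1.5, limit read from the data, passing the limit was not always enough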
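Material: purified human Csn5 enzyme expressed in HEK293T cells / Medium: Tris buffer pH 7.5, NaCl, DTT, Tween-20, trehalose, ovalbumin / Compound dosing: 12.5 µM single point / Schedule: 90 min incubation of compound, enzyme and substrate at room temperature / Signal: fluorescence polarization of the substrate / Control set: no-enzyme wells high, enzyme-with-substrate wells low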
HNF4A DNA FP: change in binding of human HNF4 alpha to DNA | P41235 | HNF4a-FITC DNA binding, fluorescence polarization, 1 h | activity change, % at 10 µM | 360,000 tested, 0.3% active; in the data active = activity change above about 30%, passing the limit was not always enough
Rpn11 inh: blocks the human proteasome subunit Rpn11; 360,000 tested, 0.59% active; human 26S proteasome, Ub4-pepOG fluorescence polarization; 20S core pre-blocked with epoxomicin; O00487; AID 588493; calls only at 20 µM;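 active = inhibition at 20 µM, scaled to each plate's controls, above about 33%, limit read from the data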
Target sequence (O00487 whole entry, looked up): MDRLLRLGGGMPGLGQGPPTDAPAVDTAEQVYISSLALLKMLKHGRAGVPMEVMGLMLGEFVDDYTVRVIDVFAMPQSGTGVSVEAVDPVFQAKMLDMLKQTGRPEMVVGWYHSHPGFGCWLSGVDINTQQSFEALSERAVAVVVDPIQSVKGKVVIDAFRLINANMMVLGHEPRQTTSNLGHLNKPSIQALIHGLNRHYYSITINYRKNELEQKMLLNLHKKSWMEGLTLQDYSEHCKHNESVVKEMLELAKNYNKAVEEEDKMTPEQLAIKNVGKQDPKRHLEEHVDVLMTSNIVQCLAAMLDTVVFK
TPT1 inh: C. albicans TPT1 enzyme inhibition. recombinant caTPT1, FP RNA substrate dephosphorylation. inhibition, % at 5 µM. 300,000 tested, 0.81% active. AID 1962;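 active = inhibition above the mean of all tested compounds plus 3 SD, set per screening campaign, cut at about 24% in these data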
SENP1 inh: blocks the human SENP1 SUMO protease catalytic domain; AID 624204; inhibition, % at 10 µM; 360,000 tested, 0.21% active; recombinant SENP1 catalytic domain, CyPet-SUMO1-YPet FRET cleavage; Q9P0U3;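 active = inhibition at least 30% at 10 µM, raw YFP signal under a set limit, fluorescence ratio 0.5 to 1.5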
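Material – human SENP1 catalytic domain · Input – SENP1 enzyme, 20 pM final · Compound dosing – single concentration of 10 µM compound, 0.5% DMSO final · Timing – enzyme reaction for 50 min at room temperature, dark · Measured by – FRET fluorescence in CFP and YFP emission channels · Control set – no-enzyme wells low, DMSO-plus-enzyme wells high control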
UBC9 SUMO inh: SUMOylation inhibition; P63279; HTRF SUMOylation assay, SAE1/SAE2 + UBC9, in vitro; inhibition, % at 35 µM; 290,000 tested, 0.36% active; in the data active = inhibition above about 50%, passing the limit was not always enough; inconclusive = no clear call, values can overlap the other calls
caTPT1 confirm: TPT1 (C. albicans) inhibition, confirmation | recombinant caTPT1, fluorescence polarization, RNase T1 coupled | 2,400 tested, 74% active | shares compounds with TPT1 inh | inhibition, % at 5 µM;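 active = inhibition above the primary screen limit, the mean inhibition of all tested compounds plus 3 SD, cut at about 25% in these data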
RNase T1 inh: RNase T1 inhibition in TPT1 counter-screen. inhibition, % at 5 µM. RNase T1 cleavage, fluorescence polarization, 1536-well. 2,400 tested, 83% active. shares compounds with TPT1 inh;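 active = inhibition above the solvent-only control well mean plus 3 SD, limit set per screening run, cut at about 23% in these data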;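 note: inhibitors block cleavage so intact labeled substrate keeps polarization high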
Target sequence (P00651 whole entry, looked up): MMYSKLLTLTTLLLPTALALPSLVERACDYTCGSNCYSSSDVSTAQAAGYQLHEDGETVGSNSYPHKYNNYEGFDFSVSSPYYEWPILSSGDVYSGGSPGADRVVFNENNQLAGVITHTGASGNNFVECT
Numbers stand for hits; - = inactive; ? = inconclusive; . = not tested or not shown.

SMILES | CSN inh | HNF4A DNA FP | Rpn11 inh | TPT1 inh | SENP1 inh | UBC9 SUMO inh | caTPT1 confirm | RNase T1 inh
CCOC(=O)Oc1c(OC)cc(C(=O)O[C@@H]2C[C@@H]3CN4CCc5c([nH]c6cc(OC)ccc56)[C@H]4C[C@@H]3[C@H](C(=O)OC)[C@H]2OC)cc1OC | - | - | - | 44.9 | - | . | 42.3 | 53.2
OCCCNc1ncnc2c1ncn2[C@H]1CN(Cc2ccc(-c3ccccc3)cc2)C[C@@H](CO)O1 | - | - | - | . | - | . | . | .
O=C(NC12CC3CC(CC(C3)C1)C2)c1cc(F)c(F)c(F)c1F | - | - | - | 44 | - | - | - | -
Nc1c(C(=O)N/N=C/c2cccnc2)cnn1-c1ccccc1 | - | - | - | - | - | - | . | .
COc1cc(C(=O)N2C[C@H]3CON(C)[C@H]3C[C@H]2c2ccc(N3CCCCC3)cc2)cc(OC)c1OC | - | - | - | . | - | . | . | .
Cc1nn(-c2ncc(C(F)(F)F)cc2Cl)c(=O)n1-c1c(F)cccc1F | - | - | - | 32.3 | - | - | - | -
CCN(CC)c1ccc(/C=C2/C(=O)ON=C2C)cc1 | - | - | . | 116.8 | - | - | 131.6 | 133.7
COc1ccc(C(=O)N/N=c2\oc3ccccc3cc2C(=O)NCc2ccccc2)cc1 | - | - | - | 32.9 | - | - | - | -
COC(=O)c1ccc2c(c1)C(=O)/C(=C/c1ccc(O)cc1)O2 | - | - | - | 28 | - | - | - | 28
O=[N+]([O-])c1cc2c(c([N+](=O)[O-])c1)Nc1ccccc1O2 | - | - | - | . | - | . | . | .
COc1ccccc1N/N=C(\C#N)C(=N)N1CCOCC1 | - | - | - | - | - | - | . | .
CCCc1[nH]n(-c2ccc(F)cc2)c(=O)c1C=Nc1cccc(F)c1 | - | - | - | - | - | - | . | .
CC1(C)CC(=O)C=C(NNC(=O)c2ccccc2O)C1 | - | - | - | 38.8 | - | - | 46.2 | 57.4
CCOC(=O)C1=C(C)NC(SCC(=O)OC)=C(C#N)C1c1ccc(C(=O)OC)cc1 (stereo not given) | - | - | - | - | - | - | . | .
Cc1c(O)c2c(=O)n(-c3ccccc3)c(-c3ccccc3)cc2oc1=O | - | - | - | - | - | - | . | .
FC(F)(F)c1cccc(N2CCN(C3CC4CCC3C4)CC2)c1 (stereo not given) | - | - | - | - | - | - | . | .
CCOC(=O)C1=C(c2ccccc2)N=c2s/c(=C\c3ccc(O)cc3)c(=O)n2C1c1cccs1 (stereo not given) | 45.4 | - | . | 31.2 | - | - | 52.5 | 60.2
Cc1c(/C=N\NC(=O)C2COc3ccccc3O2)c2ccccc2n1C (stereo not given) | - | - | - | 51 | - | - | - | -
CCCCCCCCNC(=O)c1ccc(C)cc1 | . | . | . | 37.1 | . | - | - | -
O=C(c1ccco1)N1CCN(C2CN(Cc3ccc(F)cc3)S(=O)(=O)C2)CC1 (stereo not given) | - | - | - | . | - | . | . | .
CCCn1c(SCC(=O)N(C2CCCCC2)C2CCS(=O)(=O)C2)n[nH]c1=O (stereo not given) | - | - | - | . | - | . | . | .
CCOc1ccc2nc(N/C(N)=N/C(=S)Nc3ccc(C)c(C)c3)nc(C)c2c1 | - | - | - | - | - | - | . | .
CCCCNC(=O)Cc1ccc(C)cc1 | - | - | - | - | - | - | . | .
CC(=O)Oc1cccc(/C=C2\C=C(c3ccc(C)cc3)OC2=O)c1 | - | - | - | - | - | - | . | .
CCc1cccc2cc3c(N)c(C(=O)Nc4ccc(S(=O)(=O)N5CCCC5)cc4)sc3nc12 | - | - | . | 39 | - | - | 33 | 42
O=[N+]([O-])c1ccc(N(c2ccccc2)c2ccccc2)cc1 | - | - | . | 30 | - | - | 32 | 46
COc1ccc(Cc2nnc(NS(C)(=O)=O)s2)cc1 | - | - | - | - | - | - | . | .
CCOc1ccc(C2=C/C(=C/c3cccnc3)C(=O)O2)cc1 | - | - | - | 83 | - | - | 69 | 78
CN(C)c1ccc(/C=C2\N=C(C(C)(C)C)OC2=O)cc1 | - | - | . | 117.4 | - | - | 128.5 | 139.8
